Here are results for 2 compounds from PMC5237706 (Acta Pharmaceutica Sinica. B, 2016).

The test system of assay [1] is energized hepatic mitochondria (mPTP opening). Nature of the assay: Mitochondrial swelling. Particulars: Fig. 5B; for induction of mitochondrial swelling at 10 μmol/L: 10 μmol/L alone. In kind it is biochemical, rat. The method in brief:
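Energized rat hepatic mitochondria (1 mg/mL) in sucrose/HEPES/glutamate/malate medium, pH 7.4. Swelling followed as apparent A540 change after adding test compound (concentration series; 10 μmol/L alone or with Ca2+ 0.1 μmol/L). CsA 1 μmol/L added to suspensions containing 20 μmol/L compound. […]; mean±SEM of three independent experiments.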

The target in assay [2] is T1, CAT (Rattus norvegicus, UniProt P04762).
T1 sequence (P04762 1-527): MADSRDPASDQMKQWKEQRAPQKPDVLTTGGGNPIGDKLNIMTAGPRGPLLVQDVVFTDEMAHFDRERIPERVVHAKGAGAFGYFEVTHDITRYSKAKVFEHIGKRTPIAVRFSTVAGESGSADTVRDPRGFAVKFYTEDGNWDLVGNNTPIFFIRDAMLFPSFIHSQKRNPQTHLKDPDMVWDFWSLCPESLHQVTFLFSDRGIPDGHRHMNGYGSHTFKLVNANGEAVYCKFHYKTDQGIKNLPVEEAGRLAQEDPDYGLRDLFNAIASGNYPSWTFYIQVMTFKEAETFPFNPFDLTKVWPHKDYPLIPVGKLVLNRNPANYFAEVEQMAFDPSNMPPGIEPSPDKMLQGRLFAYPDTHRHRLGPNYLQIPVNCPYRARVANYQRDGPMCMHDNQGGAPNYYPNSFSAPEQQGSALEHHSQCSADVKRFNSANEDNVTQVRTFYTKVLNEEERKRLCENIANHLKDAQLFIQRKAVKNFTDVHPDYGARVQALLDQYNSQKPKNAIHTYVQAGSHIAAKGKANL
Nature of the assay: Mitochondrial CAT activity. In kind it is biochemical. Particulars: 10 μmol/L, 15 and 30 min. The gist of the method:
(§1)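 Energized liver mitochondria from male Wistar rats incubated with test compound (10 μmol/L) for 15 or 30 min. Then sonicated in 5 s pulses for 5 cycles. SOD, GSH-Px and CAT activities measured with commercial kits per instructions. Mean±SEM of three independent experiments.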

Assay [3] has as its system diploid human WI38 fibroblasts. Nature of the assay: Antiproliferative activity, SRB assay, WI38. In kind it is cell-based. The gist of the method:
(§2)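 Cells seeded at 5×10^4/well and grown 24 h, then exposed to test compound (DMSO stock) for 24 h or 48 h. Processed by standard SRB method with absorbance at 540 nm. IC50 from log plot of percent of control vs concentration. HepG2 kept in RPMI 1640; L02 and WI38 in DMEM; all with 10% FBS, 1% penicillin–streptomycin, 37 °C, 5% CO2. TI = IC50 normal cells / IC50 HepG2.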

In assay [4] the test system is cyt c release from energized mitochondria. Nature of the assay: Cyt c release from mitochondria. In kind it is biochemical, rat. To be noted: Fig. 7D.
For assay [5], the system named is GSH-Px. Nature of the assay: Mitochondrial GSH-Px activity. In kind it is biochemical, rat. To be noted: 10 μmol/L, 15 and 30 min. The gist of the method: as §1
Assay [6] deals with H2O2 production in energized hepatic mitochondria. Nature of the assay: Mitochondrial H2O2 production. To be noted: DCFDA, Fig. 2B. In kind it is biochemical, rat. The gist of the method:
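DCFDA (8 μmol/L) added to energized rat hepatic mitochondria (1 mg/mL) in standard medium (sucrose 250, HEPES 10, glutamate 10, malate 5 mmol/L; pH 7.4). Test compound added; incubated 15 or 30 min in the dark at 25 °C. Fluorescence ex 485/em 521 nm, expressed as percent of control. Mean±SEM, three independent experiments.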

Assay [7] concerns mitochondrial SOD. Nature of the assay: Mitochondrial SOD activity. To be noted: 10 μmol/L, 15 and 30 min. In kind it is biochemical, rat. The method in brief: as §1
Assay [8] concerns human hepatoma HepG2 cells. Nature of the assay: Antiproliferative activity, SRB assay, HepG2. In kind it is cell-based. To be noted: for TI 24 h / TI 48 h: TI=IC50 L02 normal cell/IC50 HepG2 cancer cell. The method in brief:
as §2

Assay [9] relates to human hepatic L02 cells. Nature of the assay: Antiproliferative activity, SRB assay, L02. In kind it is cell-based. The gist of the method: as §2
In assay [10] the test system is lipid peroxidation in the energized hepatic mitochondria. Nature of the assay: Mitochondrial lipid peroxidation induced by FeCl2/ascorbate. In kind it is biochemical, rat. Particulars: for inhibition of lipid peroxidation at 6 μmol/L: Fig. 1B. The gist of the method: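 Rat liver mitochondria (1 mg/mL, standard medium pH 7.4) with test compound (6 μmol/L). Peroxidation started with FeCl2 20 μmol/L/ascorbate 100 μmol/L and run 30 min. TCA-TBA-HCl stock plus 0.02% BHT added, then heated 15 min in a hot-water bath, cooled and centrifuged. A532 read; MDA calculated with ε532=1.5×10^5 mol/(L·cm). Three independent experiments.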

Read-outs that look alike come from different tables or passages of the source.

As for `CCCC[P+](c1ccccc1)(c1ccccc1)c1ccccc1` [ButylTPP], in [1], the “induction of mitochondrial swelling at 10 μmol/L” value is given as “triggered swelling”. The “effect on CAT activity” value in [2] is reported as “did not alter”. For the same compound, the IC50 came out at 179 ± 3.73 µM in assay [3] (read-out: IC50 WI38 24 h, WI38, 24 h, SRB); 88.5 ± 3.95 µM in [3] (read-out: IC50 WI38 48 h, WI38, 48 h, SRB); 25.4 ± 1.02 µM in assay [8] (read-out: IC50 HepG2 24 h, HepG2, 24 h, SRB); 12.8 ± 0.87 µM in assay [8] (read-out: IC50 HepG2 48 h, HepG2, 48 h, SRB); 121 ± 9.97 µM in [9] (read-out: IC50 L02 24 h, L02, 24 h, SRB); 71.4 ± 6.64 µM in assay [9] (read-out: IC50 L02 48 h, L02, 48 h, SRB). Besides, in [4], the “induction of cyt c release at 10 μmol/L” value is given as “had no effects”. Further, in assay [5], the “effect on GSH-Px activity” value is listed as “did not alter”. In addition, in assay [6], the “effect on endogenous H2O2 levels at 10 μmol/L” value was “did not affect”. Moreover, the “effect on SOD activity” value in assay [7] is listed as “did not alter”. The “TI 24 h” value in assay [8] was found to be 4.76. Moreover, the “TI 48 h” value in [8] was found to be 5.58. For the same compound, the “inhibition of lipid peroxidation at 6 μmol/L” value in assay [10] is listed as “ineffective”.
For `O=C(O)/C=C/c1ccc(O)c(O)c1` [CaA, caffeic acid], in [1] (10 μmol/L + 0.1 μmol/L Ca2+), the “mitochondrial swelling with Ca2+” value is reported as “failed to cause swelling”. For the same compound, the “induction of mitochondrial swelling at 10 μmol/L” value in assay [1] is listed as “neither MitoCA nor CaA induced swelling”. Also, the concentration for half-maximal inhibition (IC50) was 281 ± 9.47 µM in [3] (Homo sapiens, WI-38, 24 h, read-out: IC50 WI38 24 h); 198 ± 7.78 µM in assay [3] (Homo sapiens, WI-38, 48 h, read-out: IC50 WI38 48 h); 201 ± 3.88 µM in [8] (Homo sapiens, HepG2, 24 h, read-out: IC50 HepG2 24 h, HepG2, 24 h, SRB); 93 ± 1.35 µM in assay [8] (Homo sapiens, HepG2, 48 h, read-out: IC50 HepG2 48 h, HepG2, 48 h, SRB); 403 ± 18.9 µM in [9] (Homo sapiens, L02, 24 h, read-out: IC50 L02 24 h); 156 ± 8.83 µM in assay [9] (Homo sapiens, L02, 48 h, read-out: IC50 L02 48 h). In addition, the “induction of cyt c release at 10 μmol/L” value in assay [4] is reported as “had no effects”. Moreover, in assay [8], the “TI 24 h” value stood at 2.01. In assay [8], the “TI 48 h” value is recorded as 1.68. The “inhibition of lipid peroxidation at 6 μmol/L” value in assay [10] is “ineffective”. Besides, the “effect on lipid peroxidation, various concentrations” value in assay [10] (Fig. 1A) is on record as “no effect”.
